Measurements as given in ChEMBL document CHEMBL1127492, “Novel potassium channel openers: synthesis and pharmacological evaluation of new N-(substituted-3-pyridyl)-N'-alkylthioureas and related compounds” (1994).
Active and inactive are the calls of the source. No cut-off for these calls is given here.

How the values were obtained:
Assay type in all cases: functional
Rattus norvegicus [1] = species: Rattus norvegicus; experiment: Negative logarithm of the concentration causing a 100% inhibition of spontaneous mechanical activity in rat portal vein is determined in vitro
How it was run: (§1)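 Rat portal vein strips in buffer (pH 7.2) at 37 °C, gassed 5% CO2 in O2, under 0.5 g tension. Spontaneous contractions recorded isometrically by force-displacement transducer. Strips equilibrated 30 min, then compounds added cumulatively. Values are means of four independent experiments.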

Rattus norvegicus [2] = experiment: Maximum percent fall in Systolic blood pressure (SBP) was measured in anesthetized normotensive rat for 30 mins after intravenous (iv) injection at 3 mg/kg dose
How it was run: (§2)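 Male normotensive rats under anesthesia; compound given as iv bolus via tail vein. Blood pressure and heart rate recorded by pressure transducer coupled to polygraph. Systolic pressure followed for 30 min after injection; value is maximum percent fall in SBP, n = 4.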

Rattus norvegicus [3] = experiment: Maximum percent fall in Systolic blood pressure (SBP) was measured in anesthetized normotensive rat for 30 mins after intravenous (iv) injection at 1 mg/kg dose; how it was run: as §2
Rattus norvegicus [4] = experiment: Maximum percent fall in Systolic blood pressure (SBP) was measured in anesthetized normotensive rat for 30 mins after intravenous (iv) injection at 0.03 mg/kg dose; how it was run: as §2
Rattus norvegicus [5] = experiment: Maximum percent fall in Systolic blood pressure (SBP) was measured in anesthetized normotensive rat for 30 mins after intravenous (iv) injection at 0.1 mg/kg dose; how it was run: as §2
Rattus norvegicus [6] = experiment: Maximum percent fall in Systolic blood pressure (SBP) was measured in anesthetized normotensive rat for 30 mins after intravenous (iv) injection at 0.3 mg/kg dose; how it was run: as §2
Rattus norvegicus [7] = species: Rattus norvegicus; experiment: Negative logarithm of the concentration causing a 100% inhibition of spontaneous mechanical activity in rat portal vein is determined in vitro; No response; how it was run: as §1

SMILES	pEC100 (Rattus norvegicus [1])	Decrease in SBP (Rattus norvegicus [2]) [%]	Decrease in SBP (Rattus norvegicus [3]) [%]	Decrease in SBP (Rattus norvegicus [4]) [%]	Decrease in SBP (Rattus norvegicus [5]) [%]	Decrease in SBP (Rattus norvegicus [6]) [%]	pEC100 (Rattus norvegicus [7])
Nc1ccc(N/C(S)=N/C2CCCCC2)cn1	5	35	26	–	–	–	–
CC(/N=C(/NC#N)Nc1cccnc1)C(C)(C)C (stereo unspecified)	7	–	–	26	37	–	–
CC(C)(C)C1CCCCC1/N=C(\S)Nc1ccc(N)nc1 (single isomer, unassigned)	5	–	12	–	–	–	–
CSc1ccc(N/C(S)=N/C(C)C(C)(C)C)cn1 (stereo unspecified)	5	–	–	–	–	10	–
CC(/N=C(\S)Nc1ccc(Nc2ccccc2)nc1)C(C)(C)C (stereo unspecified)	–	–	5	–	–	–	inactive
CCC(C)(C)/N=C(\S)Nc1ccc(N)nc1	5	–	31	–	–	15	–
N#CN/C(=N\[C@H]1C[C@H]2CC[C@@H]1C2)Nc1ccc(N)nc1	6.5	–	–	–	25	32	–
CC(C)C/N=C(\S)Nc1ccc(N)nc1	4.7	–	23	–	–	12	–
Nc1ncccc1/N=C(\S)NC1CCCCC1	4	21	9	–	–	–	–
CNc1ccc(N/C(S)=N/C(C)C(C)(C)C)cn1 (stereo unspecified)	5	–	25	–	–	8	–
CC1(C)[C@@H]2CC[C@@]1(C)[C@H](NC(=S)Nc1ccc(N)nc1)C2	6.5	–	41	–	14	–	–
N#CN=C(Nc1ccc(N)[n+]([O-])c1)N[C@@H]1C[C@H]2CC[C@@H]1C2	6	–	16	–	–	–	–
C[C@]12CC[C@H](C[C@@H]1NC(=NC#N)Nc1ccc(N)[n+]([O-])c1)C2	6	–	31	–	–	18	–
C[C@]12CC[C@H](C[C@H]1NC(=S)Nc1ccc(N)nc1)C2	7	–	–	–	27	36	–
CC(/N=C(\S)Nc1ccc(O)nc1)C(C)(C)C (stereo unspecified)	4	–	7	–	–	–	–
Nc1ccc(NC(=S)NC2C[C@H]3CC[C@@H]2C3)cn1 (single isomer, unassigned; 22e)	7	–	–	–	19	41	–
CC(/N=C(\NC#N)Nc1cc[n+]([O-])cc1)C(C)(C)C (stereo unspecified)	5	–	–	–	–	13	–
C/N=C(\S)Nc1cnccc1N	–	15	–	–	–	–	inactive
Nc1ccc(N/C(S)=N/C23CC4CC(CC(C4)C2)C3)cn1	6.5	–	24	–	–	–	–
CC(/N=C(\S)Nc1ccc(C#N)nc1)C(C)(C)C (stereo unspecified)	5.7	–	–	–	13	28	–
Cc1ccc(N/C(S)=N/C(C)C(C)(C)C)cn1 (stereo unspecified)	5.7	–	30	–	–	18	–
CC(N/C(=N\C#N)Nc1ccncc1)C(C)(C)C (stereo unspecified) [PINACIDIL ANHYDROUS]	7	–	–	–	25	31	–
CC(/N=C(\S)Nc1ccc(N2CCCCC2)nc1)C(C)(C)C (stereo unspecified)	–	–	10	–	–	–	inactive
CC(C)(C)[C@H]1CC[C@@H](/N=C(\S)Nc2ccc(N)nc2)CC1	–	–	9	–	–	–	inactive

SMILES	pEC100 (Rattus norvegicus [1])	Decrease in SBP (Rattus norvegicus [2]) [%]	Decrease in SBP (Rattus norvegicus [3]) [%]	Decrease in SBP (Rattus norvegicus [4]) [%]	Decrease in SBP (Rattus norvegicus [5]) [%]	Decrease in SBP (Rattus norvegicus [6]) [%]	pEC100 (Rattus norvegicus [7])
CC1(C)CCC[C@H](/N=C(\S)Nc2ccc(N)nc2)C1	5	–	25	–	–	–	–
Nc1ccncc1/N=C(\S)NC1CCCCC1	5	27	22	–	–	–	–
Nc1ccc(N/C(S)=N/[C@H]2CC3C=CC2C3)cn1 (stereo partly specified)	7	–	–	–	24	32	–
C[C@]12CC[C@H](CC1/N=C(\NC#N)Nc1ccc(N)nc1)C2 (stereo partly specified)	7.5	–	–	–	26	33	–
CC(/N=C(\NC#N)Nc1ccc(N)nc1)C(C)(C)C (stereo unspecified)	6	–	30	–	–	24	–
CC(/N=C(\S)Nc1ccc(-n2ccnc2)nc1)C(C)(C)C (stereo unspecified)	3.7	11	–	–	–	–	–
CC(/N=C(\S)Nc1ccc(NCCN)nc1)C(C)(C)C (stereo unspecified)	–	–	3	–	–	–	inactive
CC(C)(C)/N=C(\NC#N)Nc1ccc(N)[n+]([O-])c1	4.5	20	19	–	–	–	–
CC1(C)[C@H]2CC[C@](C)(C2)[C@H]1NC(=S)Nc1ccc(N)nc1	5.5	39	29	–	–	–	–
Nc1ccc(NC(=S)NC2C[C@H]3CC[C@@H]2C3)cn1 (single isomer, unassigned; 22g)	7	–	22	–	–	34	–
CCCC/N=C(\S)Nc1cnccc1N	3	13	–	–	–	–	–
N#CN/C(=N\C1CC2CCC1CC2)Nc1ccc(N)[n+]([O-])c1 (stereo unspecified)	5	–	20	–	–	12	–
CC1(C)CCCC[C@@H]1/N=C(\S)Nc1ccc(N)nc1	5.5	–	26	–	–	–	–
C[C@@H]1[C@H](NC(=S)Nc2ccc(N)nc2)CC2C[C@@H]1C2(C)C	5	–	16	–	–	–	–
Nc1ccc(N/C(S)=N/C2CC3CCC2CC3)cn1 (stereo unspecified)	7	–	–	–	26	43	–
COc1ccc(N/C(S)=N/C(C)C(C)(C)C)cn1 (stereo unspecified)	5	30	17	–	–	–	–
CC(/N=C(\S)Nc1ccc(NN)nc1)C(C)(C)C (stereo unspecified)	4	26	–	–	–	–	–
Nc1cncc(N/C(S)=N/C2CCCCC2)c1	5	23	7	–	–	–	–
CC(/N=C(\S)Nc1ccc(Cl)nc1)C(C)(C)C (stereo unspecified)	5.7	–	41	–	–	27	–
CC(C)(C)/N=C(\NC#N)Nc1ccc(N)nc1	6	–	28	–	–	15	–
CC(/N=C(\S)Nc1ccc(N)nc1)C(C)(C)C (stereo unspecified)	6	–	32	–	–	29	–
CC(/N=C(\S)Nc1ccc(C(N)=O)nc1)C(C)(C)C (stereo unspecified)	5	–	9	–	–	–	–
N#CN/C(=N\C1CC2CCC1CC2)Nc1ccc(N)nc1 (stereo unspecified)	6	–	–	–	17	28	–
CC(/N=C(\NC#N)Nc1ccc(N)[n+]([O-])c1)C(C)(C)C (stereo unspecified)	5.5	–	22	–	–	16	–
